Laboratory results reported in ChEMBL document CHEMBL6177914, “Human microbiome derived synthetic antimicrobial peptides with activity against Gram-negative, Gram-positive, and antibiotic resistant bacteria” (RSC Med Chem, 2025).
Values after ≈ are worked out from the molar mass of the structure shown. Active and inactive are the calls of the source. No cut-off for these calls is given here. Peptide text beside a SMILES is read from it.

How the values were obtained:
[1] = Retention time of compound by RP-HPLC analysis; type: physicochemical
Method in brief: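 Analytical reversed-phase HPLC.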

Enterococcus faecium [2] = experiment: Antibacterial activity against vancomycin resistant Enterococcus faecium BAA 2317 assessed as inhibition of bacterial growth incubated for 24 hrs by absorbance based microplate reader analysis; type: functional; settings: for MIC: read-out: MIC100
Method in brief: (§1)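 Broth microdilution. A single colony was grown 24 h in its recommended broth, then diluted 1:10 000 in the same medium. Peptide serial dilutions were added from DMSO stock at 4 µL per 196 µL inoculated medium. Plates were incubated aerobically or anaerobically as each pathogen requires, at 37 °C for 24 h, and OD600 was read. MIC was the lowest concentration giving 100% growth inhibition. Duplicate wells; assay repeated five times independently.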

Pseudomonas aeruginosa [3] = experiment: Bactericidal activity against Pseudomonas aeruginosa BAA 1744 assessed as inhibition of bacterial growth at MIC concentration incubated for 48 hrs by broth microdilution assay; type: functional, organism-based
Method in brief: (§2)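 From broth-microdilution wells showing no growth, 10 µL was spotted onto agar and incubated 48 h at 37 °C. Plates were inspected for colonies. Fidaxomicin at 1 µM served as control.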

Staphylococcus aureus [4] = experiment: Bactericidal activity against Staphylococcus aureus ATCC 25923 assessed as inhibition of bacterial growth at MIC concentration incubated for 48 hrs by broth microdilution assay; type: functional, organism-based; method in brief: as §2
Escherichia coli [5] = experiment: Bactericidal activity against Escherichia coli ATCC 33694 assessed as inhibition of bacterial growth at MIC concentration incubated for 48 hrs by broth microdilution assay; type: functional, organism-based; method in brief: as §2
Listeria monocytogenes [6] = experiment: Bactericidal activity against Listeria monocytogenes ATCC 15313 assessed as inhibition of bacterial growth at MIC concentration incubated for 48 hrs by broth microdilution assay; type: functional, organism-based; method in brief: as §2
Enterococcus faecium [7] = experiment: Bactericidal activity against vancomycin resistant Enterococcus faecium BAA 2317 assessed as inhibition of bacterial growth at MIC concentration incubated for 48 hrs by broth microdilution assay; type: functional, organism-based
Method in brief: (§3)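 Plates were incubated 48 h at 37 °C and examined for colonies. A fidaxomicin-treated culture at 1 µM served as the control.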

Listeria monocytogenes [8] = experiment: Antibacterial activity against Listeria monocytogenes ATCC 15313 assessed as inhibition of bacterial growth incubated for 24 hrs by absorbance based microplate reader analysis; type: functional; settings: for MIC: read-out: MIC100
Method in brief: as §1, with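 “read.” for “read. MIC was the lowest concentration giving 100% growth inhibition.”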

Salmonella enterica [9] = experiment: Antibacterial activity against Salmonella enterica ATCC 13314 assessed as inhibition of bacterial growth incubated for 24 hrs by absorbance based microplate reader analysis; type: functional
Method in brief: (§4)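 Broth microdilution. An overnight single-colony culture in recommended broth was diluted 1:10 000, and peptide serial dilutions in DMSO were added (4 µL into 196 µL). Plates incubated 24 h at 37 °C, aerobic or anaerobic as required, then OD600 read. Inhibition was calculated against pathogen-only and blank wells.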

Escherichia coli [10] = experiment: Antibacterial activity against Escherichia coli ATCC 33694 assessed as inhibition of bacterial growth incubated for 24 hrs by absorbance based microplate reader analysis; type: functional; method in brief: as §4
Salmonella enterica [11] = experiment: Bactericidal activity against Salmonella enterica ATCC 13314 assessed as inhibition of bacterial growth at MIC concentration incubated for 48 hrs by broth microdilution assay; type: functional, organism-based; method in brief: as §2
Clostridioides difficile [12] = experiment: Bactericidal activity against Clostridium difficile ATCC 43602 assessed as inhibition of bacterial growth at MIC concentration incubated for 48 hrs by broth microdilution assay; type: functional, organism-based; method in brief: as §2
Staphylococcus aureus [13] = experiment: Bactericidal activity against methicillin resistant Staphylococcus aureus BAA 2313 assessed as inhibition of bacterial growth at MIC concentration incubated for 48 hrs by broth microdilution assay; type: functional, organism-based; method in brief: as §3
Pseudomonas aeruginosa [14] = experiment: Antibacterial activity against Pseudomonas aeruginosa BAA 1744 assessed as inhibition of bacterial growth incubated for 24 hrs by absorbance based microplate reader analysis; type: functional; method in brief: as §4
Staphylococcus aureus [15] = experiment: Antibacterial activity against methicillin resistant Staphylococcus aureus BAA 2313 assessed as inhibition of bacterial growth incubated for 24 hrs by absorbance based microplate reader analysis; type: functional
Method in brief: as §1, with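 “read.” for “read. MIC was the lowest concentration giving 100% growth inhibition.”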

Caco-2 [16] = experiment: Anti-inflammatory activity in human Caco-2 cells infected with Clostridium difficile ATCC 43602 assessed as reduction in IL-6 level at MIC concentration by ELISA relative to control; type: functional; set-up: scale not given: the % may be the effect or the level left
Method in brief: (§5)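 Caco-2 cells grown in DMEM + 10% FBS, 37 °C, 5% CO2, to 90% confluence, then seeded 30 000 cells/well and held 24 h. C. difficile was grown overnight anaerobically in meat broth, washed in PBS, and 1 µL of 0.5 OD600 culture added per 300 µL medium. […] Cytokine in supernatant measured by ELISA; three independent replicates.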

Clostridioides difficile [17] = experiment: Antibacterial activity against Clostridium difficile ATCC 43602 assessed as inhibition of bacterial growth incubated for 24 hrs by absorbance based microplate reader analysis; type: functional; settings: read-out: MIC100
Caco-2 [18] = experiment: Anti-inflammatory activity in human Caco-2 cells infected with Clostridium difficile ATCC 43602 assessed as reduction in TNFalpha level at MIC concentration by ELISA relative to control; type: functional; set-up: scale not given: the % may be the effect or the level left; method in brief: as §5
Caco-2 [19] = experiment: Anti-inflammatory activity in human Caco-2 cells infected with Clostridium difficile ATCC 43602 assessed as reduction in IL-1beta level at MIC concentration by ELISA relative to control; type: functional; set-up: scale not given: the % may be the effect or the level left; method in brief: as §5

Molecule	Retention_time [1] [min]	Activity (Enterococcus faecium [2])	Activity (Pseudomonas aeruginosa [3])	Activity (Staphylococcus aureus [4])	Activity (Escherichia coli [5])	Activity (Listeria monocytogenes [6])	Activity (Enterococcus faecium [7])	Activity (Salmonella enterica [9])	Activity (Escherichia coli [10])	Activity (Salmonella enterica [11])	Activity (Clostridioides difficile [12])	Activity (Staphylococcus aureus [13])	Activity (Pseudomonas aeruginosa [14])	Activity (Staphylococcus aureus [15])	also measured
CC[C@H](C)[C@H](NC(=O)[C@H](C)NC(=O)[C@H](C)NC(=O)[C@@H](N)C(C)C)C(=O)N[C@@H](CC(C)C)C(=O)NCC(=O)N[C@@H](Cc1ccccc1)C(=O)N[C@@H](CC(C)C)C(=O)N[C@@H](C)C(=O)N[C@H](C(N)=O)[C@@H](C)O	14.9														
CC[C@H](C)[C@H](NC(=O)[C@H](C)NC(=O)[C@H](C)NC(=O)[C@@H](N)C(C)C)C(=O)N[C@@H](CC(C)C)C(=O)NCC(=O)N[C@@H](Cc1ccccc1)C(=O)N[C@@H](CC(C)C)C(=O)N[C@@H](C)C(=O)N[C@@H](C(N)=O)[C@H](C)O		inactive	Active	Active	Active	Active	Active	inactive	inactive	Active	Active	Active	inactive	inactive	Activity (Listeria monocytogenes [8]): inactive
CC[C@H](C)[C@@H]1NC(=O)CNC(=O)CNC(=O)[C@H](CO)NC(=O)[C@H]([C@@H](C)CC)NC(=O)[C@H](CCCCN)NC(=O)[C@H](CO)NC(=O)[C@H](CC(C)C)NC(=O)[C@H](C(C)C)NC(=O)[C@@H]2CCCN2C(=O)[C@H]([C@@H](C)CC)NC(=O)[C@H](C(C)C)NC(=O)[C@H](CC(C)C)NC(=O)[C@@H]2CCCN2C(=O)CNC1=O (cyclo(LSKISGGIGPLVIPV))	18.35		Active	Active	Active	Active	Active	inactive		Active	Active	Active			Activity (Caco-2 [16]): 4%; MIC (Listeria monocytogenes [8]): 1.5 µM (≈ 2.15 µg/mL); MIC (Clostridioides difficile [17]): 0.9 µM (≈ 1.29 µg/mL)
O=C(O)c1cn(C2CC2)c2cc(N3CCNCC3)c(F)cc2c1=O [CIPROFLOXACIN]															MIC (Enterococcus faecium [2]): 4 µM (≈ 1.33 µg/mL)
CCc1c(Cl)c(O)c(Cl)c(O)c1C(=O)O[C@H]1[C@H](O)[C@H](OC)[C@H](OC/C2=C\C=C\C[C@H](O)/C(C)=C/[C@H](CC)[C@@H](O[C@@H]3OC(C)(C)[C@@H](OC(=O)C(C)C)[C@H](O)[C@@H]3O)/C(C)=C/C(C)=C/C[C@@H]([C@@H](C)O)OC2=O)O[C@@H]1C [FIDAXOMICIN]															MIC (Enterococcus faecium [2]): 2 µM (≈ 2.12 µg/mL); MIC (Listeria monocytogenes [8]): 1 µM (≈ 1.06 µg/mL); MIC (Clostridioides difficile [17]): 1 µM (≈ 1.06 µg/mL)
H-AGVKQGWERS-NH2	6.41		Active	Active	Active	Active	Active	inactive		Active	Active	Active	inactive		Activity (Caco-2 [18]): 0%; Activity (Caco-2 [19]): 18%
H-DAWNHADELV-NH2	15.95	inactive	Active	Active	Active	Active	Active	inactive	inactive	Active	Active	Active	inactive		Activity (Listeria monocytogenes [8]): inactive; Activity (Caco-2 [18]): 0%
H-HADELVAGVKQ-NH2	9.41		Active	Active	Active	Active	Active	inactive	inactive	Active	Active	Active	inactive		
H-IGPLVIPVAAIL-NH2	15.83		Active	Active	Active	Active	Active	inactive	inactive	Active	Active	Active	inactive		MIC (Enterococcus faecium [2]): 1.5 µM; Activity (Caco-2 [16]): 25%; MIC (Clostridioides difficile [17]): 1.8 µM
H-KISGGIGPLV-NH2	17.32	inactive	Active	Active	Active	Active	Active	inactive	inactive	Active	Active	Active	inactive	inactive	Activity (Listeria monocytogenes [8]): inactive
H-KLNEVELSKISGG-NH2	14.98		Active	Active	Active	Active	Active	inactive	inactive	Active	Active	Active	inactive		MIC (Listeria monocytogenes [8]): 2.6 µM
H-LSKISG-NH2	9.94	inactive	Active	Active	Active	Active	Active	inactive	inactive	Active	Active	Active	inactive	inactive	
H-LSKISGGIGP-NH2	13.63	inactive	Active	Active	Active	Active	Active	inactive	inactive	Active	Active	Active	inactive	inactive	
H-MNKLNEVELSKI-NH2	11.81	inactive	Active	Active	Active	Active	Active	inactive	inactive	Active	Active	Active	inactive	inactive	
